Reference: the array DNA melting data of Ke et al. (doi:10.1101/2024.01.08.574731)

What was measured:
[1] = folding enthalpy; higher = less favourable; fluorescence melt of hairpins on a sequencing array, two-state fit; details: sodium 0.088 M
How it was run: (§1)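 In 50 mM Na-HEPES pH 8.0 containing 25 mM NaCl, hairpins from the library on a sequenced MiSeq flow cell were imaged for Cy3 fluorescence at 2.5 °C steps up to 60 °C, with Cy3 and quencher oligos annealed. After normalisation to pre-quench Cy3 and to control constructs, two-state fits with bootstrapping gave melting temperature and folding enthalpy. Four replicates were combined by inverse-variance weighting, and fitted temperatures were shifted up by 9.35 °C to match UV melts.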

[2] = melting temperature; fluorescence melt of hairpins on a sequencing array, two-state fit, raised by 9.35 °C to match UV melts; details: sodium 0.088 M
How it was run: as §1

Sequence	folding enthalpy [1]	Tm [2]
GAACGCGAAAGCGTGTTC ((((((....)))..)))	-10.5 kcal/mol	46.6 °C
GAACGCGCGAAAGCGTTC (((..(((....))))))	-24.7 kcal/mol	57.8 °C
GAACGCGGAAACACGTCC (.(((.(....).))).)	-20.1 kcal/mol	28.2 °C
GAACGCGGAAACGCACTC ((..(((....)))..))	-8.19 kcal/mol	30.1 °C
GAACGCGGAAACGCATTC (((.(((....))).)))	-19.9 kcal/mol	40.1 °C
GAACGCGGAAACGCGTCC (.(((((....))))).)	-9.64 kcal/mol	47.8 °C
GAACGGAAACGTTC (((((....)))))	-31.7 kcal/mol	55.2 °C
GAACGGACGAAAGTCTTC (((..(((....))))))	-7.13 kcal/mol	20.7 °C
GAACGGGGAAACCCGCTC ((.((((....)))).))	-16.3 kcal/mol	45.3 °C
GAACGTGGAAACATGTTC ((((.((....)).))))	-36.2 kcal/mol	47.2 °C
GAACGTGGAAACGCGTTC (((((.(....).)))))	-36.4 kcal/mol	53.8 °C
GAACTAGAAATAGTTC ((((((....))))))	-29.3 kcal/mol	42 °C
GAACTAGGAAACTAGTCC (.(((((....))))).)	-20.4 kcal/mol	29.7 °C
GAACTCCCGAAAGGGTTC (((..(((....))))))	-12.6 kcal/mol	31.7 °C
GAACTGGCGAAAGCCTTC (((..(((....))))))	-6.15 kcal/mol	19.7 °C
GAACTGGGAAACCAGTCC (.(((((....))))).)	-14.1 kcal/mol	37.3 °C
GAACTTGGAAACAAGCTC ((.((((....)))).))	-27.1 kcal/mol	33.8 °C
GAACTTGGAAACAAGTCC (.(((((....))))).)	-16.4 kcal/mol	36 °C
GAACTTGGAAACAGGTTC ((((.((....)).))))	-32.2 kcal/mol	41 °C
GAAGAACGAAAGTTTTTC (((.(((....))).)))	-28.8 kcal/mol	36 °C
GAAGAAGAAATTCTTC ((((((....))))))	-18.5 kcal/mol	38.1 °C
GAAGAAGCGAAAGCTTTC (((..(((....))))))	-9.3 kcal/mol	30.1 °C
GAAGACCGAAAGGTGTTC (((.(((....))).)))	-33 kcal/mol	52 °C

Sequence	folding enthalpy [1]	Tm [2]
GAAGACGAAAGTCCGTTC ((((((....)))..)))	-8.8 kcal/mol	27.6 °C
GAAGACGAAAGTCGTTTC ((((((....)))..)))	-12.1 kcal/mol	35.3 °C
GAAGACGCGAAAGCGTTC (((..(((....))))))	-7.5 kcal/mol	32.1 °C
GAAGAGAAATCTTC (((((....)))))	-10.9 kcal/mol	30.6 °C
GAAGATGGAAACATTTTC (((.(((....))).)))	-21.9 kcal/mol	30.4 °C
GAAGCCGAAAGGCAGTTC ((((((....)))..)))	-9.04 kcal/mol	30 °C
GAAGCCGAAAGGCATTTC ((((((....)))..)))	-6.75 kcal/mol	25.9 °C
GAAGCCGAAAGGCCCTTC ((((((....)))..)))	-11.8 kcal/mol	31.3 °C
GAAGCCGAAAGGCTCTTC ((((((....)))..)))	-20.8 kcal/mol	56.6 °C
GAAGCCGGAAACGACTTC ((((.((....)).))))	-34.4 kcal/mol	46 °C
GAAGCCGGAAACGGTTTC (((.(((....))).)))	-40.2 kcal/mol	49.9 °C
GAAGCTGGAAACAGCTTC (((((((....)))))))	-40.9 kcal/mol	62.7 °C
GAAGGACGAAAGTCTTC (((.(((....))))))	-14.7 kcal/mol	39.8 °C
GAAGGAGGAAACTCCTCC (.(((((....))))).)	-12.7 kcal/mol	40.9 °C
GAAGGAGGAAACTCTTTC (((.(((....))).)))	-20.7 kcal/mol	31.6 °C
GAAGGAGGAAACTTCTTC ((((.((....)).))))	-35.7 kcal/mol	46.8 °C
GAAGGCGAAAGCCAATTC ((((((....)))..)))	-11.2 kcal/mol	39.5 °C
GAAGGCGAAAGCCAGTTC ((((((....)))..)))	-10.2 kcal/mol	29.7 °C
GAAGGCGGAAACGCCCTC ((.((((....)))).))	-8.85 kcal/mol	35.1 °C
GAAGGCGGAAACGCCTCC (.(((((....))))).)	-8.57 kcal/mol	42.3 °C
GAAGGGCCGAAAGGCTTC (((..(((....))))))	-7.08 kcal/mol	23 °C
GAAGGGCGAAAGCCGTTC (((.(((....))).)))	-22.7 kcal/mol	56.6 °C
GAAGGGCGAAAGCCTTTC (((.(((....))).)))	-17.9 kcal/mol	49.4 °C

Sequence	folding enthalpy [1]	Tm [2]
GAAGGGGCGAAAGCCTTC (((..(((....))))))	-9.14 kcal/mol	35.2 °C
GAAGGTGAAAACCTTC ((((((....))))))	-28.7 kcal/mol	57.2 °C
GAAGTAGAAATACTTC ((((((....))))))	-26.5 kcal/mol	42.5 °C
GAAGTCCGAAAGGATTC (((.(((....))))))	-14.1 kcal/mol	33.8 °C
GAAGTCGAAAGACTTC ((((((....))))))	-34.2 kcal/mol	65.7 °C
GAAGTCGGAAACGACTCC (.(((((....))))).)	-13.2 kcal/mol	41.3 °C
GAAGTCGGAAACGATTTC (((.(((....))).)))	-30.6 kcal/mol	44.2 °C
GAAGTCGGAAACGGTTTC (((..((....))..)))	-8.25 kcal/mol	28.4 °C
GAATAAGGAAACTTATTC (((((((....)))))))	-33.5 kcal/mol	44.6 °C
GAATACACGAAAGTGTTC (((..(((....))))))	-13.4 kcal/mol	27.3 °C
GAATACCGAAAGGTCTTC (((.(((....))).)))	-24.1 kcal/mol	36.7 °C
GAATACCGAAAGGTTTC (((.(((....))))))	-16.5 kcal/mol	39.2 °C
GAATACGAAAGTAGATTC ((((((....)))..)))	-20.3 kcal/mol	29.1 °C
GAATACGGAAACGTATTC (((((((....)))))))	-36.5 kcal/mol	55.7 °C
GAATAGGGAAACCTATCC (.(((((....))))).)	-15.5 kcal/mol	26.4 °C
GAATATCCGAAAGGATTC (((..(((....))))))	-13.4 kcal/mol	28.5 °C
GAATCCGAAAGGATGTTC ((((((....)))..)))	-13.8 kcal/mol	37.3 °C
GAATCCGAAAGGATTC ((((((....))))))	-37 kcal/mol	66.5 °C
GAATCCGGAAACGGATCC (.(((((....))))).)	-14.2 kcal/mol	40.6 °C
GAATCCGGAAACGGGTTC (((.(((....))).)))	-33.5 kcal/mol	52.2 °C
GAATCGAAAGATTC (((((....)))))	-27.4 kcal/mol	50.9 °C
GAATCGCGAAAGCGCTTC (((.(((....))).)))	-18.1 kcal/mol	43.2 °C
GAATCGGGAAACTGGTTC (((.(.(....).).)))	-19.8 kcal/mol	29.3 °C

Sequence	folding enthalpy [1]	Tm [2]
GAATCTCCGAAAGGATTC (((..(((....))))))	-13.5 kcal/mol	28.7 °C
GAATCTGGAAACAGACTC ((.((((....)))).))	-17.7 kcal/mol	29.1 °C
GAATCTGGAAACGGATTC (((((.(....).)))))	-35.1 kcal/mol	44.8 °C
GAATGACGAAAGTCGTTC (((.(((....))).)))	-34.4 kcal/mol	54.7 °C
GAATGAGGAAACCCATTC (((((.(....).)))))	-20.9 kcal/mol	36.1 °C
GAATGCACGAAAGTGTTC (((..(((....))))))	-8.75 kcal/mol	23.1 °C
GAATGCCGAAAGGCTTTC (((.(((....))).)))	-21.7 kcal/mol	48 °C
GAATGCGCGAAAGCGTTC (((..(((....))))))	-8.39 kcal/mol	26.1 °C
GAATGCGGAAACGCACTC ((.((((....)))).))	-13.1 kcal/mol	38.4 °C
GAATGGCCGAAAGGCTTC (((..(((....))))))	-6.89 kcal/mol	27.6 °C
GAATGTGGAAACACGTTC (((.(((....))).)))	-32.3 kcal/mol	47.8 °C
GAATGTGGAAACGCATTC (((((.(....).)))))	-37.5 kcal/mol	46 °C
GAATTAGGAAACTAGTTC (((.(((....))).)))	-16.8 kcal/mol	27.1 °C
GAATTCCGAAAGGATTC (((.(((....))))))	-20.2 kcal/mol	38.4 °C
GAATTCCGAAAGGATTTC (((.(((....))).)))	-29.7 kcal/mol	40.7 °C
GAATTCGAAAGAATTC ((((((....))))))	-44.9 kcal/mol	54.4 °C
GAATTCGGAAACGAACTC ((.((((....)))).))	-17.4 kcal/mol	33.7 °C
GAATTGGGAAACCAATTC (((((((....)))))))	-45 kcal/mol	54 °C
GAATTTGGAAACAAATTC (((((((....)))))))	-45.1 kcal/mol	52 °C
GACAAAACGAAAGTTGTC (((..(((....))))))	-24.8 kcal/mol	39.3 °C
GACAAAGGAAACTTTGTC (((((((....)))))))	-43.8 kcal/mol	53.9 °C
GACAACCCGAAAGGGGTC (((..(((....))))))	-12.9 kcal/mol	39.1 °C
